Test results reported in ChEMBL document CHEMBL1154253, “Synthesis and serotonin transporter activity of sulphur-substituted alpha-alkyl phenethylamines as a new class of anticancer agents” (Eur J Med Chem, 2009).
In brackets after ≈: the same amount, converted by molar mass. Activity calls are given as the source filed them. The rule behind the calls is not given here.

Experiments:
SH-SY5Y = assay: Cytotoxicity against human SH-SY5Y cells after 48 hrs by neutral red assay; format: functional, cell-based
[1] = molecular target: Sodium-dependent dopamine transporter (Homo sapiens, UniProt Q01959); assay: Inhibition of human dopamine transporter
Sequence of Sodium-dependent dopamine transporter (Q01959 whole entry): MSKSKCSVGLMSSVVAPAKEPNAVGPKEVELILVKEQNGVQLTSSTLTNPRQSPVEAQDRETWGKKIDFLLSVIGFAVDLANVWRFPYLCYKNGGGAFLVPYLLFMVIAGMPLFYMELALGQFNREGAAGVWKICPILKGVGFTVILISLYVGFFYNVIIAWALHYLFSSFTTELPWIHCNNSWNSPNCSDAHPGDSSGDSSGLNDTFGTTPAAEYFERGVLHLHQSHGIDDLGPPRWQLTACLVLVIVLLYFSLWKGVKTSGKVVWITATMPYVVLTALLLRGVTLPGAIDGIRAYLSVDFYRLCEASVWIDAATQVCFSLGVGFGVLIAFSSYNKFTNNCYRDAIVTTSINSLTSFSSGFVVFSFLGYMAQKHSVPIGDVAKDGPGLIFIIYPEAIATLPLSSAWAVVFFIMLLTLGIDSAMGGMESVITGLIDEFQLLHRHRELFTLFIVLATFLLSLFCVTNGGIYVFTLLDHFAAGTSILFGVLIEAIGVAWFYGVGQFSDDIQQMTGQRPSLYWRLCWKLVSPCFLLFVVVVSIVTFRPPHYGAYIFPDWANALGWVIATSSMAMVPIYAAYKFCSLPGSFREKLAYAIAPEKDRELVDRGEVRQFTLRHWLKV

HEK293 [2] = assay: Cytotoxicity against human HEK293 cells after 48 hrs by neutral red assay; format: cell-based; conditions: HEK293, 48 h
How it was run: (§1)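 Neutral Red uptake: 5 × 10⁴ cells/well grown 24–36 h to sub-confluence, then treated 48 h. Cells incubated 3 ± 1 h with NR dye, washed and solubilised in 50% ethanol–1% acetic acid, and absorbance read at 540 nm (690 nm background). Viability given as % of vehicle-treated cells. pEC50 obtained by sigmoidal regression (Hill slope 1) using 4 concentrations in triplicate on two independent days. SERT-line values compared with parental HEK293 by two-way ANOVA with Bonferroni test. Sodium azide 30 mM and Triton-X 2% as positive controls.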

Rattus norvegicus [3] = species: Rattus norvegicus; assay: Selectivity ratio of IC50 for DAT in rat brain synaptosome to IC50 for SERT in rat brain synaptosome; format: tissue-based
[4] = molecular target: T1, Sodium-dependent serotonin transporter (Homo sapiens, UniProt P31645); assay: Inhibition of [3H]5-HT uptake at SERT
Target sequence in this assay (P31645 whole entry): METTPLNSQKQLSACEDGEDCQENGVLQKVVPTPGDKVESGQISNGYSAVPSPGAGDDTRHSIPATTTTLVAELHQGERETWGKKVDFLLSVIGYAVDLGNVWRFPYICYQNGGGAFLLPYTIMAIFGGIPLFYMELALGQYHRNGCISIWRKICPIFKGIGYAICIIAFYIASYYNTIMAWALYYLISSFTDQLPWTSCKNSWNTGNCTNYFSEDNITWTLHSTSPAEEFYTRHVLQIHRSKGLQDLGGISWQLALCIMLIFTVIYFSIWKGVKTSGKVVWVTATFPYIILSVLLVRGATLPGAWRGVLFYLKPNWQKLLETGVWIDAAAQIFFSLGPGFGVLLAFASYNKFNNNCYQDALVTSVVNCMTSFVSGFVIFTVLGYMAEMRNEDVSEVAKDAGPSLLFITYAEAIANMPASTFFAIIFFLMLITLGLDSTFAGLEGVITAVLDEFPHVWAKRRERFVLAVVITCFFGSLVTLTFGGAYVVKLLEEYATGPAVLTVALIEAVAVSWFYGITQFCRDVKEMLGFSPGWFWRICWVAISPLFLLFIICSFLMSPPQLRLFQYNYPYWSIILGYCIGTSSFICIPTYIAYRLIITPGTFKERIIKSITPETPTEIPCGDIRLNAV

[5] = molecular target: Sodium-dependent noradrenaline transporter (Homo sapiens, UniProt P23975); assay: Inhibition of human noradrenaline transporter
Sequence of Sodium-dependent noradrenaline transporter (P23975 whole entry): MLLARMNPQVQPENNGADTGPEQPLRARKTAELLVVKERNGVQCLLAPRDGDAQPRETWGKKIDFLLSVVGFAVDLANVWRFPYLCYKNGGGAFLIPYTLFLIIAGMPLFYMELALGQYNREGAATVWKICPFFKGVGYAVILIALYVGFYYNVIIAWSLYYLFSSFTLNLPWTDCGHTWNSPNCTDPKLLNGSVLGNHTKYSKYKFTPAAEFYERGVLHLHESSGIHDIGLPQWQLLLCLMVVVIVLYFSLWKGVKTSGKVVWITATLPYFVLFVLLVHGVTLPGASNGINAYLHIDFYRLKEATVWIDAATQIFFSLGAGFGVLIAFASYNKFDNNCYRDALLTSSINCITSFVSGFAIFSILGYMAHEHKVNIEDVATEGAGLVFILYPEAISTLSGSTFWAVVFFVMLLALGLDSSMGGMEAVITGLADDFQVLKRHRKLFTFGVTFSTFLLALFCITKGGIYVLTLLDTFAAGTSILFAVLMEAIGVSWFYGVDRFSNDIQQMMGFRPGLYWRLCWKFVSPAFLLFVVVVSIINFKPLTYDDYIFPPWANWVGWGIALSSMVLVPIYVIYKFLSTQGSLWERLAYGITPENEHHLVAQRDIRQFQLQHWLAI

HEK293 [6] = assay: Cytotoxicity against human HEK293 cells at 1 uM after 48 hrs by neutral red assay; format: cell-based; conditions: hek293, 48 h; how it was run: as §1
[7] = molecular target: T2, Sodium-dependent serotonin transporter (Rattus norvegicus, UniProt P31652); assay: Inhibition of [3H]5-HT reuptake at rat SERT expressed in HEK293 cells after 2 mins by liquid scintillation counting; format: cell-based
T2 sequence (P31652 whole entry): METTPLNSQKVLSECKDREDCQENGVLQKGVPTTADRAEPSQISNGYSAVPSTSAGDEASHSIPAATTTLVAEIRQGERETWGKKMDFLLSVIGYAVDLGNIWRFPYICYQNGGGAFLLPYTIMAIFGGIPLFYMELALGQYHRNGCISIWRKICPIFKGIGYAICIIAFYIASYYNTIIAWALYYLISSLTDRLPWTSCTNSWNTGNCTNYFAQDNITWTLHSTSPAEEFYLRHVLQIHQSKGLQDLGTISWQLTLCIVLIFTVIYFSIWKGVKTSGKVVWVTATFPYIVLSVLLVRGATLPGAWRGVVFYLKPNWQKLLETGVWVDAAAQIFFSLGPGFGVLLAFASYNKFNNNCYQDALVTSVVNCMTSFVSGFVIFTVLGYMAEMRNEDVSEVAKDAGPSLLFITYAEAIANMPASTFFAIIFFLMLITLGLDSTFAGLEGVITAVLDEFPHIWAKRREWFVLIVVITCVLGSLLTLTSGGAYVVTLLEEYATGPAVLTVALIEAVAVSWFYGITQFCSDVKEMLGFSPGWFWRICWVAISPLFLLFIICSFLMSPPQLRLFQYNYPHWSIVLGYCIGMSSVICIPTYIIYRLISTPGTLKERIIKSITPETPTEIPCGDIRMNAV

Rattus norvegicus [8] = species: Rattus norvegicus; assay: Selectivity ratio of IC50 for NET in rat brain synaptosome to IC50 for SERT in rat brain synaptosome; format: tissue-based
[9] = molecular target: T1, Sodium-dependent serotonin transporter; assay: Inhibition of [3H]5-HT uptake at human SERT expressed in HEK293 cells after 10 mins by scintillation counting; format: cell-based
Target sequence in this assay (P31645 whole entry): as the sequence (P31645 whole entry) above

[10] = molecular target: T1, Sodium-dependent serotonin transporter; assay: Induction of human SERT-dependent cytotoxicity in SERT expressing HEK293 cells at 1 uM after 48 hrs by neutral red assay; format: cell-based; how it was run: as §1
Target sequence in this assay (P31645 whole entry, looked up): as the sequence (P31645 whole entry) above

[11] = molecular target: Sodium-dependent serotonin transporter (Rattus norvegicus) (UniProt P31652); assay: Inhibition of [3H]5-HT reuptake at rat SERT expressed in HEK293 cells at 1 uM after 2 mins by liquid scintillation counting; format: cell-based
Sequence of Sodium-dependent serotonin transporter (Rattus norvegicus) (P31652 whole entry): as the sequence (P31652 whole entry) above

[12] = Induction of apoptosis in human MUTU-I cells after 24 hrs by annexin V-propidium iodide staining-based FACS analysis; format: functional, cell-based
[13] = Antiproliferative activity against human MUTU-I cells at 50 uM after 24 hrs by alamar blue assay; format: functional
How it was run: (§2)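 Alamar Blue viability: 1–5 × 10⁴ cells/well seeded, drug-treated for the stated time, then 10 µl Alamar Blue added and incubated 4–6 h at 37 °C in the dark. Fluorescence read at ex 544/em 590 nm, medium-only background subtracted, untreated cells = 100% viability. Taxol 10 µM as positive control. Mean ± S.E.M. of six points (triplicate on two independent days).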

[14] = Antiproliferative activity against […] cells at 50 uM after 24 hrs by alamar blue assay; format: functional, 4T1; how it was run: as §2
DG-75 [15] = assay: Induction of apoptosis in human DG75 cells at 10 to 50 uM after 72 hrs by annexin V-propidium iodide staining-based FACS analysis; format: functional
DG-75 [16] = assay: Antiproliferative activity against human DG75 cells at 50 uM after 72 hrs by alamar blue assay; format: functional; how it was run: as §2
[17] = Induction of apoptosis in human MUTU-I cells at 10 to 50 uM after 24 hrs by annexin V-propidium iodide staining-based FACS analysis; format: functional
MCF7 [18] = assay: Antiproliferative activity against human MCF7 cells assessed as cell viability at 50 uM after 24 hrs by alamar blue assay; format: functional; conditions: MCF7, 24 h, read-out: Activity; how it was run: as §2
[19] = Cytotoxicity against human PBMC assessed as cell viability at 50 uM after 24 hrs by alamar blue assay; format: cell-based; conditions: read-out: Activity
How it was run: (§3)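 PBMCs from a healthy donor, separated on Ficoll and resuspended in IMDM with FCS and penicillin/streptomycin. Seeded at 1–5 × 10⁴ cells/200 µl and treated 24 h. Alamar Blue added, fluorescence read at ex 544/em 590 nm, background subtracted, untreated cells = 100% viability. Mean + S.E.M.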

HL-60 [20] = assay: Induction of apoptosis in human HL60 cells after 24 hrs by annexin V-propidium iodide staining-based FACS analysis; format: functional, cell-based; conditions: HL-60, 24 h
PBMC [21] = assay: Cytotoxicity against human PBMC at 10 uM after 24 hrs by alamar blue assay; format: cell-based; how it was run: as §3
DG-75 [22] = assay: Induction of apoptosis in human DG75 cells after 72 hrs by annexin V-propidium iodide staining-based FACS analysis; format: functional, cell-based; conditions: DG-75, 72 h
[23] = Antiproliferative activity against human MUTU-I cells assessed as cell viability at 50 uM after 24 hrs by alamar blue assay; format: functional; conditions: read-out: Activity; how it was run: as §2
HL-60 [24] = assay: Induction of apoptosis in human HL60 cells at 10 to 50 uM after 24 hrs by annexin V-propidium iodide staining-based FACS analysis; format: functional
DG-75 [25] = assay: Induction of apoptosis in human DG75 cells at 50 uM after 72 hrs by annexin V-propidium iodide staining-based FACS analysis; format: functional
DG-75 [26] = assay: Antiproliferative activity against human DG75 cells assessed as cell viability at 50 uM after 72 hrs by alamar blue assay; format: functional; conditions: DG-75, 72 h, read-out: Activity; how it was run: as §2
MCF7 [27] = assay: Antiproliferative activity against human MCF7 cells at 50 uM after 24 hrs by alamar blue assay; format: functional; how it was run: as §2
MDA-MB-231 = assay: Antiproliferative activity against human MDA-MB-231 cells at 50 uM after 24 hrs by alamar blue assay; format: functional; how it was run: as §2
[28] = molecular target: T2, Sodium-dependent serotonin transporter; assay: Inhibition of [3H]5-HT uptake at SERT in rat brain synaptosome; format: tissue-based
DG-75 [29] = assay: Antiproliferative activity against human DG75 cells after 24 to 72 hrs by alamar blue assay; format: functional, cell-based
How it was run: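 Cells seeded at 1–5 × 10⁴ per well and exposed to compound for the stated time. Alamar Blue was then added, followed by 4–6 h incubation at 37 °C in the dark. Fluorescence was read at excitation 544 nm and emission 590 nm. Medium-plus-dye background was subtracted, and untreated cells were set as 100% viability. Readings were in triplicate on two independent days.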

HL-60 [30] = assay: Antiproliferative activity against human HL60 cells after 24 hrs by alamar blue assay; format: functional, cell-based; conditions: HL-60, 24 h
[31] = Antiproliferative activity against human MUTU-I cells after 24 hrs by alamar blue assay
[32] = Induction of apoptosis in human MUTU-I cells at 50 uM after 24 hrs by annexin V-propidium iodide staining-based FACS analysis; format: functional
PBMC [33] = assay: Cytotoxicity against human PBMC at 50 uM after 24 hrs by alamar blue assay; format: cell-based; how it was run: as §3
HL-60 [34] = assay: Induction of apoptosis in human HL60 cells at 50 uM after 24 hrs by annexin V-propidium iodide staining-based FACS analysis; format: functional
[35] = molecular target: Sodium-dependent serotonin transporter (Rattus norvegicus) (UniProt P31652); assay: Inhibition of [3H]5-HT reuptake at rat SERT expressed in HEK293 cells assessed as serotonin reuptake at […] after 2 mins by liquid scintillation counting; format: cell-based; design: scale not given: the % may be the effect or the level left
[36] = molecular target: Sodium-dependent serotonin transporter (Rattus norvegicus) (UniProt P31652); assay: Inhibition of [3H]5-HT reuptake at rat SERT expressed in HEK293 cells assessed as serotonin reuptake at 100 uM after 2 mins by liquid scintillation counting; format: cell-based; design: scale not given: the % may be the effect or the level left
[37] = molecular target: Sodium-dependent serotonin transporter (Rattus norvegicus) (UniProt P31652); assay: Inhibition of [3H]5-HT reuptake at rat SERT expressed in HEK293 cells assessed as serotonin reuptake at 10 uM after 2 mins by liquid scintillation counting; format: cell-based; design: scale not given: the % may be the effect or the level left
How it was run: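 HEK293 TREx cells stably carrying rat SERT-FLAG were plated on poly-L-lysine, and expression was induced with tetracycline for 24 h. Cells were washed in TB buffer (10 mM HEPES, 150 mM NaCl, 2 mM KCl, 1 mM CaCl₂, 1 mM MgCl₂) and preincubated with compound for 5 min at 37 °C. [³H]5-HT (~1 Ci/mmol) uptake then ran 2 min at room temperature. Uptake was stopped with cold paroxetine-containing buffer, and cells were lysed in 2% SDS and counted by scintillation. Paroxetine-defined non-specific uptake was subtracted, and untreated cells were set as 100% reuptake.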

[38] = molecular target: Sodium-dependent serotonin transporter (Rattus norvegicus) (UniProt P31652); assay: Inhibition of [3H]5-HT reuptake at rat SERT expressed in HEK293 cells at 100 uM after 2 mins by liquid scintillation counting; format: cell-based

Compound: CSc1ccc(CC(C)N)cc1 (centres undefined) [4-METHYLTHIOAMPHETAMINE]
- EC50 (SH-SY5Y; read-out: EC50): 1 µM
- EC50 (SH-SY5Y; read-out: pEC50 (converted)): 608 µM
- IC50 [1]: 3.07 µM
- EC50 (HEK293 [2]; read-out: pEC50 (converted)): 18.6 µM
- Ratio IC50 (Rattus norvegicus [3]): 3070
- IC50 [4]: 0.074 µM
- IC50 [5]: 2.38 µM
- Activity (HEK293 [6]): Toxic
- IC50 [7]: 0.207 µM
- Ratio IC50 (Rattus norvegicus [8]): 2370
- Ki [9]: 0.45 µM
- Activity [10]: Active

Compound: CCSc1ccc(CC(CC)NC)cc1 (centres undefined)
- EC50 (HEK293 [2]; read-out: EC50): > 100 µM
- inhibition [11]: 26%

Compound: CC(N)Cc1ccc(Sc2ccccc2)cc1 (centres undefined)
- EC50 [12]: 14.2 µM
- Activity [13]: 90%
- Activity [14]: 90%
- EC50 (SH-SY5Y; read-out: EC50): 1 µM
- EC50 (SH-SY5Y; read-out: pEC50 (converted)): 13.2 µM
- Activity (DG-75 [15]): 40%
- EC50 (HEK293 [2]; read-out: pEC50 (converted)): 2.75 µM
- Activity (DG-75 [16]): 90%
- Activity [17]: 40%
- IC50 [7]: 14.3 µM
- viability at 50 µM (MCF7 [18]): < 10%
- viability at 24 h, 50 µM [19]: 50%
- EC50 (HL-60 [20]): 19.6 µM
- Activity (PBMC [21]): Non-toxic
- EC50 (DG-75 [22]): 23.7 µM
- viability at 50 µM [23]: 10%
- Activity (HL-60 [24]): 40%
- Activity (DG-75 [25]): 40%
- viability at 50 µM (DG-75 [26]): 10%
- Activity (MCF7 [27]): 40%
- Activity (MDA-MB-231): 90%

Compound: CC(N)Cc1ccc(Cl)cc1 (centres undefined)
- IC50 [1]: 0.424 µM
- IC50 [28]: 0.182 µM
- IC50 [5]: 0.207 µM

Compound: CC(=O)O[C@H]1C(=O)[C@@]2(C)[C@H]([C@H](OC(=O)c3ccccc3)[C@]3(O)C[C@H](OC(=O)[C@H](O)[C@@H](NC(=O)c4ccccc4)c4ccccc4)C(C)=C1C3(C)C)[C@]1(OC(C)=O)CO[C@@H]1C[C@@H]2O [PACLITAXEL]
- IC50 (DG-75 [29]): 0.01 µM
- IC50 (HL-60 [30]): 4 ng/mL (≈ 4.68 nM)
- IC50 [31]: 0.01 µM

Compound: CCC(N)c1ccc(SC)cc1 (centres undefined)
- EC50 [12]: 21 µM
- EC50 (SH-SY5Y; read-out: pEC50 (converted)): 19.5 µM
- Activity [32]: 40%
- EC50 (HEK293 [2]; read-out: pEC50 (converted)): 3.16 µM
- IC50 [7]: > 25 µM
- EC50 (HL-60 [20]): 29.5 µM
- Activity (PBMC [33]): Non-toxic
- Activity (PBMC [21]): Non-toxic
- EC50 (DG-75 [22]): 33.8 µM
- Activity (HL-60 [34]): 40%
- Activity (DG-75 [25]): 40%

Compound: CC(N)Cc1ccc(S(C)(=O)=O)cc1 (centres undefined)
- EC50 (SH-SY5Y; read-out: pEC50 (converted)): > 10000 µM
- EC50 (HEK293 [2]; read-out: pEC50 (converted)): > 10000 µM
- Activity [35]: 100%
- Activity [36]: 100%

Compound: CNC(C)Cc1ccc2c(c1)OCO2 (centres undefined) [MIDOMAFETAMINE]
- EC50 (SH-SY5Y; read-out: pEC50 (converted)): > 10000 µM
- IC50 [1]: 1.44 µM
- EC50 (HEK293 [2]; read-out: pEC50 (converted)): 245 µM
- IC50 [4]: 0.425 µM
- IC50 [5]: 0.405 µM
- IC50 [7]: 1.06 µM

Compound: CCCCCSc1ccc(C(N)CC)cc1 (centres undefined)
- EC50 (SH-SY5Y; read-out: pEC50 (converted)): > 10000 µM
- EC50 (HEK293 [2]; read-out: pEC50 (converted)): 2690 µM
- Activity [37]: 65%

Compound: CC(N)Cc1ccc(SC(C)(C)C)cc1 (centres undefined)
- EC50 (SH-SY5Y; read-out: EC50): 1 µM
- EC50 (SH-SY5Y; read-out: pEC50 (converted)): 20.4 µM
- EC50 (HEK293 [2]; read-out: pEC50 (converted)): 7.24 µM
- inhibition [38]: 100%
